{"data": "Measured values gathered from unrelated publications", "target": "Aurora kinase A (AURKA, Homo sapiens, UniProt O14965)", "One construct used (O14965 1-403)": "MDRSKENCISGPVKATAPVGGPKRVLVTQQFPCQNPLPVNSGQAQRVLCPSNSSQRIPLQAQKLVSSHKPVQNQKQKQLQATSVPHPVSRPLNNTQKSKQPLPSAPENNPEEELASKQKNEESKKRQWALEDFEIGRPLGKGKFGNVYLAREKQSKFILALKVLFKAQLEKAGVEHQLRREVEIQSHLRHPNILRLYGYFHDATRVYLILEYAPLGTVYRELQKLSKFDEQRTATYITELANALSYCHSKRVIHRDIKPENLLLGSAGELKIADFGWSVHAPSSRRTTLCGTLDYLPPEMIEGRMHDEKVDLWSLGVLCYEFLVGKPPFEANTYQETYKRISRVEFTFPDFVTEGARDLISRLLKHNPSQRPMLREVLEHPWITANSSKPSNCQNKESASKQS", "note": "Compare with care: the assays were run in different laboratories."}
{"Structure (SMILES)": "COc1cc(Nc2cnc(C#N)c(O[C@H](C)CN(C)C)n2)ncc1-c1cnn(C)c1", "observed": "enzyme activity", "mode": "inhibitor", "method": "radiometric", "concentration": "1 µM", "quantity": "remaining activity", "value": "84%"}
{"Structure (SMILES)": "CNC(=O)c1cc(Oc2ccc(NC(=O)Nc3ccc(Cl)c(C(F)(F)F)c3)cc2)ccn1", "observed": "enzyme activity", "mode": "inhibitor", "concentration": "0.3 µM", "quantity": "inhibition", "value": "16%"}
{"Structure (SMILES)": "CN1CC(Oc2cnc(C#N)cc2-c2ccn3nc(NC(=O)C4CC4)cc3c2)C1", "observed": "enzyme activity", "mode": "inhibitor", "concentration": "1 µM", "quantity": "inhibition", "value": "6%"}
{"Structure (SMILES)": "COc1cc2ncnc(Nc3ccc(Oc4ccccc4)cc3C)c2cc1OC", "observed": "enzyme activity", "mode": "inhibitor", "concentration": "1 µM", "quantity": "inhibition", "value": "8%"}
{"Structure (SMILES)": "Cc1c[nH]c2nccc(Oc3c(F)cc(Nc4cc(Cl)nc(N)n4)cc3F)c12", "observed": "cell-free assay", "method": "competition with immobilised ligand", "concentration": "0.1 µM", "quantity": "remaining binding", "value": "94%"}
{"Structure (SMILES)": "Cc1ccc(Nc2nccc(N(C)c3ccc4c(C)n(C)nc4c3)n2)cc1S(N)(=O)=O", "observed": "enzyme activity", "mode": "inhibitor", "concentration": "0.3 µM", "quantity": "inhibition", "value": "73%"}
{"Structure (SMILES)": "Cc1nc(Cc2cccc(C(F)(F)F)c2)sc1-c1ccc(C(N)=O)nc1", "observed": "cell-free assay", "method": "competition with immobilised ligand", "concentration": "1 µM", "quantity": "remaining binding", "value": "100%"}
{"Structure (SMILES)": "CC(C)(C)c1nc(-c2cccc(NS(=O)(=O)c3c(F)cccc3F)c2F)c(-c2ccnc(N)n2)s1", "observed": "enzyme activity", "mode": "inhibitor", "method": "radiometric", "concentration": "1 µM", "quantity": "remaining activity", "value": "102%"}
{"Structure (SMILES)": "Cc1[nH]c(/C=C2\\C(=O)Nc3ccc(F)cc32)c(C)c1C(=O)N[C@H]1CCN(C(=O)N(C)C)C1", "observed": "enzyme activity", "mode": "inhibitor", "concentration": "0.1 µM", "quantity": "remaining activity", "value": "82%"}
{"Structure (SMILES)": "Cc1cnc(NC2CCOCC2)nc1-n1cnc(C(=O)NC(CN)c2cc(F)cc(Cl)c2)c1 (centres unmarked)", "observed": "enzyme activity", "mode": "inhibitor", "method": "radiometric", "concentration": "1 µM", "quantity": "remaining activity", "value": "48%"}
{"Structure (SMILES)": "CNC(=O)c1ccccc1Nc1cc(Nc2ccc(N3CCOCC3)cc2OC)ncc1C(F)(F)F", "observed": "enzyme activity", "mode": "inhibitor", "concentration": "1 µM", "quantity": "inhibition", "value": "> 50%"}
{"Structure (SMILES)": "O=C(CSc1nc2nccnc2c(=O)n1CCc1ccccc1)Nc1nccs1", "observed": "enzyme activity", "mode": "inhibitor", "concentration": "10 µM", "quantity": "inhibition", "value": "1%"}
{"Structure (SMILES)": "Cc1c(NC(=O)c2cc(C(N)=O)nc3cc(F)ccc23)c(C(F)(F)F)nn1Cc1ccc(C#N)cc1", "observed": "cell-free assay", "method": "competition with immobilised ligand", "concentration": "1 µM", "quantity": "remaining binding", "value": "89%"}
{"Structure (SMILES)": "Oc1cccc(-c2nc(N3CCOCC3)c3oc4ncccc4c3n2)c1", "observed": "enzyme activity", "mode": "inhibitor", "concentration": "10 µM", "quantity": "remaining activity", "value": "92%"}
{"Structure (SMILES)": "CC1=C(C#N)C(c2ccc3c(c2)c(NC(=O)c2ccccc2C)nn3C)C(C#N)=C(C)N1", "observed": "cell-free assay", "method": "competition with immobilised ligand", "concentration": "1 µM", "quantity": "remaining binding", "value": "61%"}
{"Structure (SMILES)": "CC/C(=N\\NC(=O)NCc1cccc(O)c1)c1ccc(O)c(C)c1O", "observed": "enzyme activity", "mode": "inhibitor", "concentration": "0.1 µM", "quantity": "inhibition", "value": "5.9%"}
{"Structure (SMILES)": "FC(F)c1nc2ccccc2n1-c1nc(N2CCOCC2)nc(N2CCOCC2)n1", "observed": "enzyme activity", "mode": "inhibitor", "concentration": "10 µM", "quantity": "remaining activity", "value": "99%"}
{"Structure (SMILES)": "Cc1ccc(NC(=O)c2ccc(C)c(C(F)(F)F)c2)cc1C#Cc1nn(C2CCC(O)CC2)c2ncnc(N)c12 (centres unmarked)", "observed": "cell-free assay", "concentration": "10 µM", "quantity": "remaining signal", "value": "64%"}
{"Structure (SMILES)": "CCN(CC)CCNC(=O)c1c(C)[nH]c(/C=C2\\C(=O)Nc3ccc(F)cc32)c1C", "observed": "enzyme activity", "mode": "inhibitor", "concentration": "0.3 µM", "quantity": "inhibition", "value": "28%"}
{"Structure (SMILES)": "O=C1NC(=O)c2cc(Nc3ccc(F)cc3)c(Nc3ccc(F)cc3)cc21", "observed": "cell-free assay", "concentration": "0.5 µM", "quantity": "remaining signal", "value": "92.7%"}
{"Structure (SMILES)": "CNc1cccc2cc(C(=O)Nc3ccc(C(=O)O)cc3)c(=O)[nH]c12", "observed": "enzyme activity", "mode": "inhibitor", "concentration": "10 µM", "quantity": "inhibition", "value": "16%"}
{"Structure (SMILES)": "COc1cc2nccc(Oc3ccc(NC(=O)c4c5n(n(-c6ccc(F)cc6)c4=O)CCCC5)cc3)c2cc1OC", "observed": "enzyme activity", "mode": "inhibitor", "concentration": "0.1 µM", "quantity": "inhibition", "value": "-3%"}
{"Structure (SMILES)": "CNc1cc(Oc2cc(C(=O)Nc3cc(N4CCN(C)CC4)cc(C(F)(F)F)c3)ccc2C)ncn1", "observed": "target engagement in cells", "mode": "inhibitor", "method": "chemoproteomics", "cell line": "Huh-7", "concentration": "1 µM", "quantity": "inhibition", "value": "-45.4%"}
{"Structure (SMILES)": "CCN(CC)CCNC(=O)c1c(C)[nH]c(/C=C2\\C(=O)Nc3ccc(F)cc32)c1C", "observed": "enzyme activity", "mode": "inhibitor", "concentration": "1 µM", "quantity": "remaining activity", "value": "43%"}
{"Structure (SMILES)": "Cc1cc(NC(=O)c2cccc(S(F)(F)(F)(F)F)c2)cc(-n2ccn3nc(-c4cccnc4)cc23)c1", "observed": "cell-free assay", "method": "competition with immobilised ligand", "concentration": "1 µM", "quantity": "remaining binding", "value": "84.9%"}
{"Structure (SMILES)": "CSc1nc(C)c(-c2ccnc(Nc3ccc(N4CCOCC4)cc3)c2)[nH]1", "observed": "enzyme activity", "mode": "inhibitor", "concentration": "10 µM", "quantity": "inhibition", "value": "40.6%"}
{"Structure (SMILES)": "O=C(N1CCS(=O)(=O)CC1)N1C[C@H](c2ccc(OC(F)(F)F)cc2)C[C@H](c2nc(C3CC3)no2)C1", "observed": "cell-free assay", "method": "competition with immobilised ligand", "concentration": "1 µM", "quantity": "remaining binding", "value": "100%"}
{"Structure (SMILES)": "C[C@@H]1CCN(C(=O)CC#N)C[C@@H]1N(C)c1ncnc2[nH]ccc12", "observed": "cell-free assay", "mode": "inhibitor", "concentration": "0.5 µM", "quantity": "remaining signal", "value": "84.1%"}
{"Structure (SMILES)": "CS(=O)(=O)N1CCCC(NC(=O)[C@H](CCC2CCCCC2)NC(=O)c2ccc(CNC(=O)c3cnc4ccccn34)cc2)C1 (some centres unmarked)", "observed": "cell-free assay", "method": "competition with immobilised ligand", "concentration": "0.1 µM", "quantity": "remaining binding", "value": "100%"}
{"Structure (SMILES)": "O=C(Nc1cnn(-c2csc(C(=O)NC3COC3)c2)c1)Nc1ccccc1Cl", "observed": "enzyme activity", "mode": "inhibitor", "concentration": "5 µM", "quantity": "remaining activity", "value": "105%"}
{"Structure (SMILES)": "CS(=O)(=O)c1cc(C2(NC(=O)c3cncc4c3cnn4-c3ccc(F)cc3)CC2)ccn1", "observed": "cell-free assay", "method": "competition with immobilised ligand", "concentration": "1 µM", "quantity": "remaining binding", "value": "89%"}
{"Structure (SMILES)": "CCCOc1ccc(OC)c(F)c1C(=O)c1ccc(C(=O)N[C@@H]2CNC[C@H]2NC(=O)c2ccc3[nH]ncc3c2)cc1", "observed": "enzyme activity", "mode": "inhibitor", "concentration": "10 µM", "quantity": "remaining activity", "value": "33%"}
